{"source": "ChEMBL document CHEMBL6153131", "about": "“Rational Design and Optimization of a Potent IDO1 Proteolysis Targeting Chimera (PROTAC)” (J Med Chem, 2025)", "key": {"[1]": {"molecular_target": "T1, Protein cereblon/Indoleamine 2,3-dioxygenase 1 (Homo sapiens, UniProt P14902+Q96SW2)", "assay": "PROTAC activity at CRBN/N-terminal HiBiT-tagged IDO1 (unknown origin) transfected in human U87 cells assessed as induction of IDO1 degradation pretreated with IFN-gamma for 24 hrs followed by compound addition and measured after 24 hrs by Nano-Glo HiBiT assay", "type": "cell-based", "how_it_was_run": "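U87 cells carrying HiBiT knocked in by CRISPR/Cas9 at the IDO1 N-terminus, treated for 24 h. Degradation read as loss of luminescence. DC50 fitted from the lowest concentration up to maximal degradation, excluding hook-effect points; triplicate mean ± SD.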"}, "[2]": {"molecular_target": "T1, Protein cereblon/Indoleamine 2,3-dioxygenase 1", "assay": "PROTAC activity at CRBN/IDO1 in human U87 cells assessed as induction of IDO1 degradation by measuring remaining activity at 0.001 uM pretreated with IFN-gamma for 24 hrs followed by compound addition and measured after 24 hrs by Western blotting analysis (reference value: 100%)", "type": "cell-based", "how_it_was_run": "(§1)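 U87 cells given an extended dose range of PROTAC for 24 h, then Western blot for IDO1. IFNγ-induced IDO1 levels normalised to untreated samples. n = 3 independent experiments; mean ± SEM.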"}, "[3]": {"molecular_target": "T1, Protein cereblon/Indoleamine 2,3-dioxygenase 1", "assay": "PROTAC activity at CRBN/IDO1 in human U87 cells assessed as induction of IDO1 degradation by measuring remaining activity at 0.01 uM pretreated with IFN-gamma for 24 hrs followed by compound addition and measured after 24 hrs by Western blotting analysis (reference value: 100%)", "type": "cell-based", "how_it_was_run": "as §1"}, "[4]": {"molecular_target": "T1, Protein cereblon/Indoleamine 2,3-dioxygenase 1", "assay": "PROTAC activity at CRBN/IDO1 in human U87 cells assessed as induction of IDO1 degradation by measuring remaining activity at 10 uM pretreated with IFN-gamma for 24 hrs followed by compound addition and measured after 24 hrs by Western blotting analysis (reference value: 100%)", "type": "cell-based", "how_it_was_run": "as §1"}, "U-87MG ATCC": {"tested_on": "U-87MG ATCC", "assay": "Inhibition of kynurenine production in human U87 cells […] and measured after 24 hrs by Ehrlich's reagent based analysis", "type": "functional, cell-based", "conditions": "dose 0.001-10 µM", "how_it_was_run": "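U87 cells plated, then 24 h later given compound with 50 ng/mL IFN-γ for a total of 24 h. Supernatant kynurenine measured with Ehrlich's reagent; cells without IFN-γ as control; mean ± SEM, Tukey's test.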"}, "[5]": {"molecular_target": "T1, Protein cereblon/Indoleamine 2,3-dioxygenase 1", "assay": "PROTAC activity at CRBN/IDO1 in human GBM43 cell assessed as induction of IDO1 degradation at 10 uM pretreated with IFN-gamma for 24 hrs followed by compound addition and measured after 24 hrs by Western blotting analysis (reference value: 100%)", "type": "cell-based", "how_it_was_run": "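GBM43 patient-derived cells given an extended dose range of PROTAC for 24 h. Protein analysed by Western blot for IDO1, and IFNγ-induced IDO1 normalised to untreated samples. n = 3 independent experiments; data as mean ± SEM.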"}, "[6]": {"molecular_target": "T1, Protein cereblon/Indoleamine 2,3-dioxygenase 1", "assay": "PROTAC activity at CRBN/IDO1 in human GBM43 cell assessed as induction of IDO1 degradation pretreated with IFN-gamma for 24 hrs followed by compound addition and measured after 24 hrs by Western blot analysis", "type": "cell-based", "how_it_was_run": "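GBM43 cells treated for 24 h across an extended dose range. IDO1 Western blot, IFN-γ-induced IDO1 normalized to untreated; DC50 from n = 3 independent experiments.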"}, "[7]": {"molecular_target": "T1, Protein cereblon/Indoleamine 2,3-dioxygenase 1", "assay": "PROTAC activity at CRBN/IDO1 in human U87 cells assessed as induction of IDO1 degradation by measuring remaining activity at 25 nM pretreated with IFN-gamma for 24 hrs followed by compound addition and measured after 24 hrs by Western blotting analysis (reference value: 100%)", "type": "cell-based"}, "[8]": {"molecular_target": "T1, Protein cereblon/Indoleamine 2,3-dioxygenase 1", "assay": "PROTAC activity at CRBN/IDO1 in human U87 cells assessed as induction of IDO1 degradation by measuring remaining activity at 50 nM pretreated with IFN-gamma for 24 hrs followed by compound addition and measured after 24 hrs by Western blotting analysis (reference value: 100%)", "type": "cell-based"}, "[9]": {"molecular_target": "T1, Protein cereblon/Indoleamine 2,3-dioxygenase 1", "assay": "PROTAC activity at CRBN/IDO1 in human U87 cells assessed as induction of IDO1 degradation by measuring remaining activity at 100 nM pretreated with IFN-gamma for 24 hrs followed by compound addition and measured after 24 hrs by Western blotting analysis (reference value: 100%)", "type": "cell-based"}, "[10]": {"molecular_target": "T1, Protein cereblon/Indoleamine 2,3-dioxygenase 1", "assay": "PROTAC activity at CRBN/IDO1 in human U87 cells assessed as induction of IDO1 degradation by measuring remaining activity at 100 nM pretreated with IFN-gamma for 24 hrs followed by compound addition and measured after 2 hrs by Western blotting analysis (reference value: 100%)", "type": "cell-based", "how_it_was_run": "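U87 cells under single continuous PROTAC treatment (50 and 100 nM), sampled at multiple time points up to 72 h. IDO1 assessed by Western blot.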"}, "[11]": {"molecular_target": "T1, Protein cereblon/Indoleamine 2,3-dioxygenase 1", "assay": "PROTAC activity at CRBN/IDO1 in human U87 cells overexpressing GFP-fused IDO1 assessed as induction of IDO1 degradation pretreated with IFN-gamma for 24 hrs followed by compound addition and measured after 24 hrs by Western blotting analysis", "type": "cell-based", "conditions": "dose 50-100 nM", "how_it_was_run": "(§2)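 Cells had IDO1 induced with IFNγ, then were treated at the indicated concentrations for 24 h. Lines: PDX-6 and PDX-38 adult GBM PDX cells, U87 overexpressing GFP-fused IDO1, PC-3, KNS42, MDA-MB-231, SW-1990 and SKOV-3. Lysates probed for IDO1 and GAPDH by Western blot; representative of 3 separate replicates.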"}, "[12]": {"molecular_target": "T1, Protein cereblon/Indoleamine 2,3-dioxygenase 1", "assay": "PROTAC activity at CRBN/IDO1 in human MDA-MB-231 cells assessed as induction of IDO1 degradation pretreated with IFN-gamma for 24 hrs followed by compound addition and measured after 24 hrs by Western blotting analysis", "type": "cell-based", "conditions": "dose 50-100 nM", "how_it_was_run": "as §2"}, "PDX-6": {"tested_on": "PDX-6", "assay": "Inhibition of kynurenine production in human PDX-6 cells pretreated with IFN-gamma for 24 hrs followed by compound addition and measured after 24 hrs by Ehrlich's reagent based analysis", "type": "functional, cell-based", "conditions": "dose 50-100 nM"}, "PC-3": {"tested_on": "PC-3", "assay": "Inhibition of kynurenine production in human PC-3 cells pretreated with IFN-gamma for 24 hrs followed by compound addition and measured after 24 hrs by Ehrlich's reagent based analysis", "type": "functional, cell-based", "conditions": "dose 50-100 nM"}, "MDA-MB-231": {"tested_on": "MDA-MB-231", "assay": "Inhibition of kynurenine production in human MDA-MB-231 cells pretreated with IFN-gamma for 24 hrs followed by compound addition and measured after 24 hrs by Ehrlich's reagent based analysis", "type": "functional, cell-based", "conditions": "dose 50-100 nM"}, "SK-OV-3": {"tested_on": "SK-OV-3", "assay": "Inhibition of kynurenine production in human SK-OV-3 cells pretreated with IFN-gamma for 24 hrs followed by compound addition and measured after 24 hrs by Ehrlich's reagent based analysis", "type": "functional, cell-based", "conditions": "dose 50-100 nM"}, "SW1990": {"tested_on": "SW1990", "assay": "Inhibition of kynurenine production in human SW1990 cells pretreated with IFN-gamma for 24 hrs followed by compound addition and measured after 24 hrs by Ehrlich's reagent based analysis", "type": "functional, cell-based", "conditions": "dose 50-100 nM"}, "Kelly": {"tested_on": "Kelly", "assay": "Downregulation of EPHX2 protein level in human Kelly cells at 1 uM incubated for 24 hrs by proteomics analysis", "type": "functional, cell-based"}, "[13]": {"molecular_target": "Indoleamine 2,3-dioxygenase 1 (Homo sapiens) (UniProt P14902)", "sequence (P14902 whole entry, looked up)": "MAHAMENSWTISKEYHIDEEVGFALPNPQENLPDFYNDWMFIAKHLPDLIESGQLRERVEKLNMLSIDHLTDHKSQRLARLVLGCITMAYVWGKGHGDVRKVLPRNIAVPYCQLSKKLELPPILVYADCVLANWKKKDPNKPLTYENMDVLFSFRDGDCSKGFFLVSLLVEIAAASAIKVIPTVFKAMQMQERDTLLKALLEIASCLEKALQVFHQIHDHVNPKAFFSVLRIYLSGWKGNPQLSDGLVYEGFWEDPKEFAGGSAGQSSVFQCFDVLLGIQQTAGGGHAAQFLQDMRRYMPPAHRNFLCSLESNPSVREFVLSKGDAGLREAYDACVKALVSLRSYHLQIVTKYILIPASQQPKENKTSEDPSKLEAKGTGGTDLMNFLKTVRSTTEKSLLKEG", "assay": "Binding affinity to 6His-tagged recombinant IDO1 (unknown origin) assessed as binary complex formation by measuring half life by Biolayer Interferometry assay"}, "[14]": {"molecular_target": "T1, Protein cereblon/Indoleamine 2,3-dioxygenase 1", "assay": "Binding affinity to CRBN/6His-tagged recombinant IDO1 (unknown origin) assessed as ternary complex formation by measuring half life by Biolayer Interferometry assay", "type": "protein assay"}, "[15]": {"assay": "Half life in female C57BL/6J mouse plasma at 50 mg/kg, ip by LC-MS/MS analysis", "type": "ADME, organism-based"}, "[16]": {"assay": "Half life in female C57BL/6J mouse brain at 50 mg/kg, ip by LC-MS/MS analysis", "type": "ADME, organism-based"}}, "note": "Active and inactive are the calls of the source. No cut-off for these calls is given here.", "data": [{"smiles": "C[C@@H](C(=O)Nc1cccc(OC2CCN(C(=O)CN3CCC(N4CCN(c5ccc6c(c5)C(=O)N(C5CCC(=O)NC5=O)C6=O)CC4)CC3)CC2)c1)[C@H]1CC[C@@H](c2ccnc3ccc(F)cc32)CC1", "note": "(stereo partly drawn)", "values": [{"measurement": "DC50", "setting": "[1]", "value": 4.5, "unit": "nM"}, {"measurement": "Activity", "setting": "[2]", "value": 83, "unit": "%"}, {"measurement": "Activity", "setting": "[3]", "value": 48, "unit": "%"}, {"measurement": "Activity", "setting": "[4]", "value": 69, "unit": "%"}, {"measurement": "inhibition", "setting": "U-87MG ATCC", "value": "Dose-dependent-effect"}, {"measurement": "Activity", "setting": "[5]", "value": 87, "unit": "%"}, {"measurement": "DC50", "setting": "[6]", "value": 11.8, "unit": "nM"}, {"measurement": "Activity", "setting": "[7]", "value": 35, "unit": "%"}, {"measurement": "Activity", "setting": "[8]", "value": 28, "unit": "%"}, {"measurement": "Activity", "setting": "[9]", "value": 24, "unit": "%"}, {"measurement": "Activity", "setting": "[10]", "value": 86, "unit": "%"}, {"measurement": "Activity", "setting": "[11]", "value": "Dose-dependent-effect"}, {"measurement": "Activity", "setting": "[12]", "value": "Dose-dependent-effect"}, {"measurement": "inhibition", "setting": "PDX-6", "value": "Dose-dependent-effect"}, {"measurement": "inhibition", "setting": "PC-3", "value": "Dose-dependent-effect"}, {"measurement": "inhibition", "setting": "MDA-MB-231", "value": "Dose-dependent-effect"}, {"measurement": "inhibition", "setting": "SK-OV-3", "value": "Dose-dependent-effect"}, {"measurement": "inhibition", "setting": "SW1990", "value": "Dose-dependent-effect"}, {"measurement": "Activity", "setting": "Kelly", "value": "Active"}, {"measurement": "T1/2", "setting": "[13]", "value": 38.6, "unit": "s"}, {"measurement": "T1/2", "setting": "[14]", "value": 0.289, "unit": "h"}, {"measurement": "half-life", "setting": "[15]", "value": 5.7, "unit": "h"}, {"measurement": "half-life", "setting": "[16]", "value": 11.8, "unit": "h"}]}]}
